Rin1-Abl PPI inh – inhibitors of Rin1-Abl protein binding, primary screen, biochemical, TR-FRET; Tyrosine-protein kinase ABL1 (Homo sapiens) + Ras and Rab interactor 1 (Homo sapiens), …; inhibition, % at 7.35 µM; hit rate 0.4% among 360,000; in the data active means inhibition above about 5%, passing the limit was not always enough
GSK3beta inhib – human GSK3beta kinase inhibitors, primary screen, biochemical, cell-free homogeneous, HTS | AID 2097, 2009 | activity score (negative = inhibition), % at 10 µM | hit rate 0.038% among 300,000 | Glycogen synthase kinase-3 beta (Homo sapiens), P49841 | GST-GSK3beta kinase, ADP-Glo luminescence, 60 min; hits give low values;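 active means more than half of replicate wells score below -50%, meaning over 50% inhibition versus plate controls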
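Test system: GST-tagged human GSK3beta kinase, cell-free; evaluation: activity score scaled between in-plate DMSO and GW8510 controls; measured by: ADP-Glo luminescence; incubation: 60 min reaction, RT; benchmarks: DMSO and 20 µM GW8510; reagent: peptide substrate plus 25 µM ATP (final); medium: Tris/MgCl2 kinase buffer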
STK33 kinase inh – inhibitors of purified STK33 kinase, primary screen, biochemical, ADP-Glo luminescence, homogeneous, cell-free | Serine/threonine-protein kinase 33 (Homo sapiens), Q9BYT3 | inhibition, % at 10 µM | MBP phosphorylation | hit rate 0.073% among 320,000;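 active means inhibition at or above 25%, using the most active replicate where run in duplicate; inactive means inhibition below 25%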
Target sequence (Q9BYT3 whole entry, looked up): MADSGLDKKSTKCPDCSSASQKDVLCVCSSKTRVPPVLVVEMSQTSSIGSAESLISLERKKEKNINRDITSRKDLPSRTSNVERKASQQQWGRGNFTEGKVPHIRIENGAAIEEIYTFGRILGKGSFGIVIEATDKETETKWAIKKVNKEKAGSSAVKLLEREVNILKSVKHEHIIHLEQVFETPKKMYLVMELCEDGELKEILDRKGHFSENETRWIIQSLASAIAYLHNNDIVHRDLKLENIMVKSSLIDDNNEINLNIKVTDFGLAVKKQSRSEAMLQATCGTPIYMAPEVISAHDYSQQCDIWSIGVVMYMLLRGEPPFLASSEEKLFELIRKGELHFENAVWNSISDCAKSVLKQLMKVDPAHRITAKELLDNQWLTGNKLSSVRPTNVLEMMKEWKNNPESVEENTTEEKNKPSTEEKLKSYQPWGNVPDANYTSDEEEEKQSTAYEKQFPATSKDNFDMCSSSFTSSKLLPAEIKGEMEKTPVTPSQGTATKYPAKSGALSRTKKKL
Arr AP2 block – inhibitors of beta-arrestin/AP2 binding, primary screen, biochemical, GPCR trafficking, flow cytometry; beta-arrestin 1 C-terminal peptide binding to AP2 beta2-adaptin appendage (human); FITC-arrestin peptide / GST-AP2 beads; AP2 beta2 appendage carries R879A mutation; inhibition, % at 10 µM; hit rate 0.31% among 340,000; AID 504490, 2011;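 active means inhibition above a set limit, near 3 SD of compounds lacking own fluorescence, cut at about 54% in these data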
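Measured by: flow cytometry, FL1 (488/535 nm); Material: AP2 appendage R879A on GSH beads; Evaluation: percent response; Timing: pre-incubation 12 min, peptide binding 1 h, room temperature; Also added: 50 nM FITC-arrestin peptide; Medium: PBS with 0.05% Tween 20 and 0.1% BSA.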
GSK3 alpha inh – blockers of GSK3A enzyme activity – biochemical, luminescence, cell-free homogeneous, HTS, primary screen; Glycogen synthase kinase-3 alpha (Homo sapiens), P49840; GSK-3 alpha kinase, ADP-Glo luminescence, 60 min; inhibition, % at 10 µM; hit rate 0.1% among 320,000; AID 2650, 2010;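 active means more than half of replicates show inhibition above 20%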;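 further: GST-tagged GSK-3 alpha with peptide substrate and 25 µM ATP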
Dyrk1A ADPGlo – rat Dyrk1A kinase inhibitors, primary screen, biochemical, single point, plate reader; hit rate 0.43% among 310,000; ADP-Glo luminescence, NFATc1 peptide; inhibition, % at 12.5 µM; in the data active means inhibition above about 50%
Rin1-Abl confirm – Rin1-Abl binding inhibitor retest, confirmation, biochemical, TR-FRET; purified proteins; hit rate 49% among 1,300; inhibition, % at 7.35 µM; shares compounds with Rin1-Abl PPI inh
GFP quench – GFP fluorescence inhibitors and quenchers, artefact control for Rin1-Abl interaction inhibitor project, biochemical; inhibitors/quenchers counterscreen; inhibition, % at 6.75 µM; shares compounds with Rin1-Abl PPI inh; hit rate 8.5% among 1,300;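 further: ABL1-eGFP fusion protein alone without its partner RIN1-SBP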
GFP quench DR – GFP fluorescence inhibitors and quenchers, dose response, artefact control for Rin1-Abl interaction inhibitor project, biochemical. shares compounds with Rin1-Abl PPI inh. GFP fluorescence interference/quenching counterscreen. IC50, µM. 230 tested, under 10 active; call rule not given here;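 further: ABL1-eGFP fusion protein alone without its RIN1 binding partner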
Large screens that a line does not name were inactive (follow-up assays come after a bar, where shown). Compounds with a hit are over-represented: about 0.99% of the library has one in this group of screens. Unless noted, no stated cut-off is given here; in the data, active means inhibition above about 6.5%; inactive means the rest.

COc1ccc(CN=CC2=C(O)CNC2=O)cc1	Rin1-Abl PPI inh 34 | Rin1-Abl confirm 43 | GFP quench inactive
C[C@H](CO)N1C[C@H](C)[C@@H](CN(C)Cc2ccccc2)Oc2c(NC(=O)c3ccncc3)cccc2C1=O	none (no result: GSK3beta inhib, STK33 kinase inh, GSK3 alpha inh)
Cc1ccc(-c2nnc(N3CCN(C(=O)c4cccs4)CC3)c3ccccc23)cc1	Rin1-Abl PPI inh 6.3 | Rin1-Abl confirm inactive | GFP quench inactive
OCC[C@@H]1C[C@@H](O)[C@H](O)[C@@]2(Cc3ccccc3CO2)O1	Rin1-Abl PPI inh 8.9 | Rin1-Abl confirm inactive | GFP quench inactive
CCN(CC)C(=O)CSc1nc(Cc2ccccc2)nc2ccccc12	Rin1-Abl PPI inh 24 | Rin1-Abl confirm 21 | GFP quench inactive | GFP quench DR inactive
COc1ccc(CNC(=O)CCSCc2cccc(Cl)c2)c(OC)c1	Rin1-Abl PPI inh 5.2 | Rin1-Abl confirm inactive | GFP quench inactive
O=C(CSc1ncnc2c1nnn2Cc1ccccc1F)NCC1CCCO1 (configuration not stated)	none
Cn1c(N)c(C(=O)COC(=O)CNC(=O)c2ccccc2)c(=O)n(C)c1=O	none (no result: GSK3beta inhib)
COc1ccc(CNC(=O)c2ccc(NC(=O)CC3SC(N4CCCC4)=NC3=O)cc2)cc1 (configuration not stated)	Rin1-Abl PPI inh 7.8 | Rin1-Abl confirm 7.5 | GFP quench inactive
CN(Cc1cnccn1)C(=O)C1CCC(=O)N(CCc2ccccc2)C1 (configuration not stated)	Rin1-Abl PPI inh 25 | Rin1-Abl confirm 29 | GFP quench inactive | GFP quench DR inactive
Cc1ccc(S(=O)(=O)N2CCN(C(=O)Cn3cnc4c3c(=O)n(C)c(=O)n4C)CC2)cc1C	Rin1-Abl PPI inh 17 (no result: GSK3beta inhib) | Rin1-Abl confirm 19 | GFP quench inactive | GFP quench DR inactive
COc1ccc(CNC(=O)C2=C(C)C(=O)OC23CCC(C)CC3)cc1 (configuration not stated)	Rin1-Abl PPI inh 7.4 | Rin1-Abl confirm inactive | GFP quench inactive
COc1ccc(S(=O)(=O)Nc2cccc3c2O[C@H](CN(C)Cc2ccc(-c4ccccc4)cc2)[C@@H](C)CN([C@H](C)CO)C3=O)cc1	none (no result: GSK3beta inhib, Arr AP2 block)
CC(C)NC(=O)c1ccc(-c2ccc(F)c(F)c2)c2ccoc12	none (no result: GSK3beta inhib, STK33 kinase inh, Arr AP2 block, GSK3 alpha inh, Dyrk1A ADPGlo)
COC(C(=O)C(O)C(C)O)C1Cc2cc3cc(OC4CC(OC5CC(O)C(O)C(C)O5)C(O)C(C)O4)c(C)c(O)c3c(O)c2C(=O)C1OC1CC(OC2CC(OC3CC(O)C(OC)C(C)O3)C(O)C(C)O2)C(O)C(C)O1 (configuration not stated)	Rin1-Abl PPI inh 13 (no result: GSK3beta inhib, STK33 kinase inh, GSK3 alpha inh) | Rin1-Abl confirm inactive | GFP quench inactive
NC(=O)C1CCN(C(=O)c2cnn(-c3ccccc3)c2NC(=O)c2cccc(F)c2)CC1	Rin1-Abl PPI inh 23 | Rin1-Abl confirm inactive | GFP quench inactive
Cc1oc(-c2ccccc2F)nc1CS(=O)(=O)CC(=O)NCCCN1CC(C)CC(C)C1 (configuration not stated)	none
CN1CCc2c(c3c(n2C)CCN(C)C3c2ccc(F)cc2)C1c1ccc(F)cc1 (configuration not stated)	none
O=C(CCN1C(=O)C2CCCCC2C1=O)Nc1ccc(Br)cc1F (configuration not stated)	none
Cc1ccc(NC(=O)CN2C(=O)C3C4C=CC(C4)C3C2=O)cc1 (configuration not stated)	Rin1-Abl PPI inh 6.3 | Rin1-Abl confirm inactive | GFP quench inactive
C#CCOCCOCCOCCNc1nc(N2CCOCC2)nc(N2CCN(C(=O)CCCCCCCCCCNC(=O)[C@H](CO)n3cc(CCCCCN)nn3)CC2)n1	Rin1-Abl PPI inh 9.9 (no result: GSK3beta inhib) | Rin1-Abl confirm 9.8 | GFP quench inactive
C1CCC(c2nn3c(-c4n[nH]c5c4CCC5)nnc3s2)CC1	Rin1-Abl PPI inh 24.9 (no result: STK33 kinase inh, GSK3 alpha inh) | Rin1-Abl confirm 14.3 | GFP quench inactive
CCn1c(N2CCN(CC(=O)c3c(C)n(C)c4ccc(OC)cc34)CC2)nc2c1c(=O)[nH]c(=O)n2C	none (no result: Dyrk1A ADPGlo)
Cc1ccc(C(C)NC(=O)C23CC4CC(CC(C4)C2)C3)cc1 (configuration not stated)	Rin1-Abl PPI inh 6.0 | Rin1-Abl confirm inactive | GFP quench inactive
C[C@H](CO)N1C[C@H](C)[C@@H](CN(C)Cc2ccc(-c3ccccc3)cc2)Oc2c(NS(=O)(=O)c3ccc(F)cc3)cccc2C1=O	Rin1-Abl PPI inh 9.1 (no result: GSK3beta inhib) | Rin1-Abl confirm 9.2 | GFP quench inactive
COc1ccc(C(CNC(=O)c2cccc(S(=O)(=O)N3CCCCC3)c2)N2CCCC2)cc1 (configuration not stated)	none (no result: GSK3beta inhib)
COc1cc(Cl)ccc1OCc1cc(C(=O)N2CCCCC2c2cccnc2)no1 (configuration not stated)	Rin1-Abl PPI inh 10 (no result: Dyrk1A ADPGlo) | Rin1-Abl confirm inactive | GFP quench inactive
CCc1nn(CC(=O)N2CCC(C(N)=O)CC2)c(=O)c2cc3occc3n12	Rin1-Abl PPI inh 12 | Rin1-Abl confirm inactive | GFP quench inactive
CC(Nc1cccc2ccccc12)C(=O)N/N=C/c1ccccn1 (configuration not stated)	Rin1-Abl PPI inh 11.2 | Rin1-Abl confirm inactive | GFP quench inactive
CCCC1(c2ccccc2)NC(=O)N(CC(=O)Nc2ccccc2C(F)(F)F)C1=O (configuration not stated)	none
Cc1ccc(NC(=O)CCN2C(=O)NC3(CCCC3)C2=O)cc1S(=O)(=O)N1CCOCC1	none (no result: GSK3beta inhib)
CC1(NC(=O)/C=C/c2nc3ccccc3s2)CCS(=O)(=O)C1 (configuration not stated)	none (no result: GSK3beta inhib)
CCCCOc1ccc(C(=O)N=c2sccn2C)cc1OC	Rin1-Abl PPI inh 19.9 | Rin1-Abl confirm 12.4 | GFP quench inactive
O=C1CCC([N+](=O)[O-])C(c2ccc(C(F)(F)F)cc2)N1 (configuration not stated)	Rin1-Abl PPI inh 8.2 (no result: Dyrk1A ADPGlo) | Rin1-Abl confirm inactive | GFP quench inactive
CC1CCN(c2nc(N3CCCCC3)nc(N3CCCCC3)n2)CC1	none
COc1cc(NC(=O)c2cccc(F)c2)ccc1NC(=O)c1cc2ccccc2o1	none
O=C(Nc1cc(S(=O)(=O)N2CCCCC2)ccc1Cl)c1ccncc1	none (no result: GSK3beta inhib)
COC(=O)c1ccccc1NC(=O)N1c2ccccc2CC1C (configuration not stated)	none

Source: PubChem BioAssay (several laboratories)
